The source made the active and inactive calls. The rule behind the calls is not given here.
Columns and labels:
Type in all cases: functional, cell-based
HeLa [1] = assay: Inhibition of mitosis in human HeLa cells by imaging analysis
Outline: (§1)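 HeLa cells (2,000 per well, DMEM with 10% FBS) were plated overnight, then treated with compound at 10 μM final for 20 h at 37 °C, in duplicate. Cells were pulsed 40 min with 500 nM EdU and fixed in 3.7% paraformaldehyde. Replication was read by rhodamine-azide click labelling, mitosis by anti-phosphohistone H3 Ser10/Cy5, and DNA by Hoechst. Automated 10× imaging scored ≥500 cells per well.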

HeLa [2] = assay: Cytotoxicity against human HeLa cells assessed as inhibition of DNA replication by imaging analysis; outline: as §1
HeLa [3] = assay: Induction of cell cycle arrest in human HeLa cells assessed as accumulation at G1 arrest at 10 uM after 20 hrs by Hoescht 33342 staining
Outline: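 HeLa cells plated at 2,000 per well in DMEM with 10% FBS and penicillin/streptomycin, grown overnight, then treated at a final 10 μM (diluted from 10 mM DMSO stock) for 20 h at 37 °C in duplicate. Pulsed 40 min with 500 nM EdU, fixed in 3.7% paraformaldehyde, stained with Hoechst 33342, anti-phosphoH3 Ser10 and rhodamine-azide. Imaged by automated microscopy at 10×; ≥500 cells scored per well.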

SMILES	inhibition (HeLa [1])	inhibition (HeLa [2])	Activity (HeLa [3])
CCC(=O)O[C@]1(C(=O)CCl)[C@@H](C)C[C@H]2[C@@H]3CCC4=CC(=O)C=C[C@]4(C)[C@@]3(F)[C@@H](O)C[C@@]21C	Active	Active	–
C[C@@H]1O[C@@H](O[C@H]2C[C@@H](O)[C@]3(CO)[C@H]4[C@H](O)C[C@]5(C)[C@@H](C6=CC(=O)OC6)CC[C@]5(O)[C@@H]4CC[C@]3(O)C2)[C@H](O)[C@H](O)[C@H]1O	Active	Active	–
C[C@H]1O[C@@H](O[C@H]2[C@@H](O)C[C@H](O[C@H]3[C@@H](O)C[C@H](O[C@H]4CC[C@@]5(C)[C@H](CC[C@@H]6[C@@H]5C[C@@H](O)[C@]5(C)[C@@H](C7=CC(=O)OC7)CC[C@]65O)C4)O[C@@H]3C)O[C@@H]2C)C[C@H](O)[C@@H]1O	Active	Active	–
CC[C@H]1CN2CCc3cc(OC)c(OC)cc3[C@@H]2C[C@@H]1C[C@H]1NCCc2cc(OC)c(OC)cc21	Active	Active	–
CCCCCC[C@H]1CC[C@@](O)([C@@](C)(O)C(=O)N[C@@H]2C(=O)N3NCCC[C@@H]3C(=O)N(O)[C@@H](COC)C(=O)NCC(=O)N3NCCC[C@H]3C(=O)N(O)[C@H](C)C(=O)O[C@H]2C)OC1C (some centres undefined)	–	–	Active
C[C@@H]1C[C@@H]([C@H](O)CC2CC(=O)NC(=O)C2)C(=O)[C@@H](C)C1	Active	Active	–
C#C[C@]1(O)CC[C@H]2[C@@H]3CCC4=Cc5oncc5C[C@]4(C)[C@H]3CC[C@@]21C	Active	Active	–
CC1=C2O[C@]3(O)C=C2C(=C(O)C1=O)[C@@H]1O[C@H](CC[C@H](C)/C=C(\C)C[C@@H](C)C[C@@H]3C)[C@H](C)[C@H](O)[C@H]1C	–	–	Active
C[C@]12C=CC(=O)C=C1CC[C@H]1[C@@H]3C[C@@H](O)[C@](O)(C(=O)CO)[C@@]3(C)C[C@H](O)[C@@]12F	Active	Active	–
C[C@]12CC[C@H](O)C[C@H]1CC[C@@H]1[C@@H]2CC[C@]2(C)[C@@H](C3=CC(=O)OC3)CC[C@]12O	Active	Active	–
CC(=O)[C@H]1CC[C@H]2[C@@H]3CCC4=CC(=O)CC[C@]4(C)[C@H]3CC[C@]12C	Active	Active	–
C[C@@H]1C[C@H]2[C@@H]3CCC4=CC(=O)C=C[C@]4(C)[C@@]3(F)[C@@H](O)C[C@]2(C)[C@@]1(O)C(=O)CO	Active	Active	–
COC[C@H]1C(=O)NCC(=O)N2NCCC[C@H]2C(=O)N(O)[C@H](C)C(=O)O[C@@H](C(C)C)[C@H](NC(=O)[C@](C)(O)[C@]2(O)CC[C@@H](CC(C)C)[C@H](C)O2)C(=O)N2NCCC[C@@H]2C(=O)N1O	–	–	Active
CC(C)[C@H]1CC[C@@](O)(CCl)[C@H]2C(=O)OCC(C(=O)O)=C[C@H]12	–	–	Active
